Each structure is given as a SMILES string.

In data set [1] the target is Matrix metalloproteinase-14 (Homo sapiens) (UniProt P50281). Description: Inhibition of MMP14.
A short description of data set [2]: AUC in rat at 10 mg/kg, po. Type of data set: ADME, organism-based. Set-up: dose 10 mg/kg, route oral. The note with it: plasma.
Data set [3] can be described thus: Cmax in rat at 10 mg/kg, po. Type of data set: ADME, organism-based. Set-up: dose 10 mg/kg, route oral. As to conditions: in vivo. In a few lines:
(§1)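 Rats were dosed separately at 3 mg/kg iv and 10 mg/kg po. Reported parameters were AUC (µM h), T1/2 (h), Cl (L/h/kg) and Vss (L/kg) after iv dosing, and AUC, Cmax (µM), Tmax (h) and F% after oral dosing.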

Data set [4] concerns Rattus norvegicus. Kind of data set: Clearance in rat at 3 mg/kg, iv. In kind it is ADME, organism-based. Set-up: dose 3 mg/kg, route intravenous. As to conditions: in vivo. In a few lines: as §1
Data set [5] deals with T1, Disintegrin and metalloproteinase domain-containing protein 10 (Homo sapiens) (UniProt O14672).
T1 sequence (whole entry): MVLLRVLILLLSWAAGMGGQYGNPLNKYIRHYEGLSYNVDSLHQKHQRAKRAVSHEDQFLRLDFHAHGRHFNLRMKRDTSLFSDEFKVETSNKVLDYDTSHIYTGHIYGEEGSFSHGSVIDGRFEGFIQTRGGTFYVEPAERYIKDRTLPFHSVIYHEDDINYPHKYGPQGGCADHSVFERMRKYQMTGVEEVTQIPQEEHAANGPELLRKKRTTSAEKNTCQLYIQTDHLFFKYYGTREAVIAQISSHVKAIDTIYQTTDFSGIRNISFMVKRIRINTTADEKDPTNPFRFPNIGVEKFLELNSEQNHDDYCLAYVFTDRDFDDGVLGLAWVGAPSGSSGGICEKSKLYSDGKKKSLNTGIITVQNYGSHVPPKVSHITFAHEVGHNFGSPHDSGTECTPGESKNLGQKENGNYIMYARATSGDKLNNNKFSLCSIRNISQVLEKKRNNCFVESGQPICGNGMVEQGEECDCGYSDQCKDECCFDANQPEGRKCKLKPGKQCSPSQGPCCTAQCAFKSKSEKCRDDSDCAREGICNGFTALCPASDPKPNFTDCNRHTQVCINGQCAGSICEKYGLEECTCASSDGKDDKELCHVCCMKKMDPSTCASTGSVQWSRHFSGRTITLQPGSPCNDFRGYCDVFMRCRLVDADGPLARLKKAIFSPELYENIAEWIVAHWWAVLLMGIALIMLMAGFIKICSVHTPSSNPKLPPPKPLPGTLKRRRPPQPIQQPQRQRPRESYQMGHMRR
Kind of data set: Inhibition of ADAM10.

Data set [6] has as its target 72 kDa type IV collagenase (Homo sapiens) (UniProt P08253). Description: Inhibition of MMP2.
Data set [7] deals with Rattus norvegicus. Kind of data set: Volume of distribution at steady state in rat at 3 mg/kg, iv. In kind it is ADME, organism-based. Set-up: dose 3 mg/kg, route intravenous. As to conditions: in vivo. In a few lines: as §1
For data set [8], the system named is Rattus norvegicus. Kind of data set: AUC in rat at 3 mg/kg, iv. In kind it is ADME, organism-based, Plasma. Set-up: dose 3 mg/kg, route intravenous. The note with it: in vivo.
Data set [9] concerns the target Stromelysin-1 (Homo sapiens) (UniProt P08254). Description: Inhibition of MMP3.
Data set [10] concerns the target T2, Matrilysin (Homo sapiens) (UniProt P09237).
T2 sequence (whole entry): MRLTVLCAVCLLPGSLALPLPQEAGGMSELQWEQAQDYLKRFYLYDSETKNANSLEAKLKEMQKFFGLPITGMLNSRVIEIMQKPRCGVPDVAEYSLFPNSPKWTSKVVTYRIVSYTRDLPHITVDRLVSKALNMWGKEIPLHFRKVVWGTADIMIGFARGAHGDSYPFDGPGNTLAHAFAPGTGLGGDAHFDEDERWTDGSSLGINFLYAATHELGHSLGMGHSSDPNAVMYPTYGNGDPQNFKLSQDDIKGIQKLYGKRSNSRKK
Description: Inhibition of MMP7.

Data set [11] is described as follows: Tmax in rat at 10 mg/kg, po. Type of data set: ADME, organism-based. Set-up: dose 10 mg/kg, route oral. The note with it: in vivo. Put shortly:
as §1

Data set [12] in a line: Oral bioavailability in rat at 10 mg/kg. In kind it is ADME, organism-based. As to conditions: in vivo. Put shortly: as §1
In data set [13] the target is Matrix metalloproteinase-9 (Homo sapiens) (UniProt P14780). Kind of data set: Inhibition of MMP9.
Data set [14] deals with Collagenase 3 (Homo sapiens) (UniProt P45452). Kind of data set: Inhibition of MMP13.
Data set [15] relates to Rattus norvegicus. Kind of data set: Half life in rat at 3 mg/kg, iv. Type of data set: ADME, organism-based. On the set-up: dose 3 mg/kg, route intravenous. The note with it: in vivo. Put shortly:
as §1

Data set [16] addresses T3, Interstitial collagenase (Homo sapiens) (UniProt P03956).
T3 sequence (whole entry): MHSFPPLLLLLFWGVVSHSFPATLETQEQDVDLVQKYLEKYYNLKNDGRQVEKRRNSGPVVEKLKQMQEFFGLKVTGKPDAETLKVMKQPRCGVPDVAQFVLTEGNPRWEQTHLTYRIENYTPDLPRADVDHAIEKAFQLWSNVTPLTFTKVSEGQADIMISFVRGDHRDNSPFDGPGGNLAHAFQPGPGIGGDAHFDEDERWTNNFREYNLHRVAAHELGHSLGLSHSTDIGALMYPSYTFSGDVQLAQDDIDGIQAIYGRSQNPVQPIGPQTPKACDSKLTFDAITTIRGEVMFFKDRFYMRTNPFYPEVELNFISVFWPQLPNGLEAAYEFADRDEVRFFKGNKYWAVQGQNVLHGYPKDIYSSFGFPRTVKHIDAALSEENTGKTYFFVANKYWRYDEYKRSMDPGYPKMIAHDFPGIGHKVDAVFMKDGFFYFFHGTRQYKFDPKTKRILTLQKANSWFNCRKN
Kind of data set: Inhibition of MMP1.

Data set [17] deals with Disintegrin and metalloproteinase domain-containing protein 17 (Homo sapiens, UniProt P78536). Description: Inhibition of TACE assessed as inhibition of pro-TNFalpha peptide cleavage.
Sequence of Disintegrin and metalloproteinase domain-containing protein 17 (P78536 whole entry, the tested form may be a part): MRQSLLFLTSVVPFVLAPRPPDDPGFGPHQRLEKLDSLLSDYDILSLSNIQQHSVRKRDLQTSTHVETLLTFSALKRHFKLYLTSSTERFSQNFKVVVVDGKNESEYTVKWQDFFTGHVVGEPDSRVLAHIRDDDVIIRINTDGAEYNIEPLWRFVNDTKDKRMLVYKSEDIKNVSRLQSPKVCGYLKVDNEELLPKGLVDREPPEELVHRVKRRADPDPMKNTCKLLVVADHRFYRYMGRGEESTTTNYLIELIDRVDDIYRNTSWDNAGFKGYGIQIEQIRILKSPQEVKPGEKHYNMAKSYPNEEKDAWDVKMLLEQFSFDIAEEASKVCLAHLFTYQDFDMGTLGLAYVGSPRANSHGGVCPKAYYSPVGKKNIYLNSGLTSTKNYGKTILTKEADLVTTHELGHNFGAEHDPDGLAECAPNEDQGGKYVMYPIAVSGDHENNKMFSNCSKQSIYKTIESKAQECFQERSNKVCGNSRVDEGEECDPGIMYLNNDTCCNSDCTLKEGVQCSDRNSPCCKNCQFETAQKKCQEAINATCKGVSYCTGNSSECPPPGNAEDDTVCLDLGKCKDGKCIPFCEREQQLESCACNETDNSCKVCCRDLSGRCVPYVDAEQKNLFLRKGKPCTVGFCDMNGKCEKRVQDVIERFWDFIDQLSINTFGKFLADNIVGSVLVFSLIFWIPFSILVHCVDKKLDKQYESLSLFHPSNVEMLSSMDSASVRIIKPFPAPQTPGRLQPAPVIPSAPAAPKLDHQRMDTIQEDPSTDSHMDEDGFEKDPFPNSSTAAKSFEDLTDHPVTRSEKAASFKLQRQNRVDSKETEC

Sequence of Matrix metalloproteinase-9 (Homo sapiens) (P14780 whole entry): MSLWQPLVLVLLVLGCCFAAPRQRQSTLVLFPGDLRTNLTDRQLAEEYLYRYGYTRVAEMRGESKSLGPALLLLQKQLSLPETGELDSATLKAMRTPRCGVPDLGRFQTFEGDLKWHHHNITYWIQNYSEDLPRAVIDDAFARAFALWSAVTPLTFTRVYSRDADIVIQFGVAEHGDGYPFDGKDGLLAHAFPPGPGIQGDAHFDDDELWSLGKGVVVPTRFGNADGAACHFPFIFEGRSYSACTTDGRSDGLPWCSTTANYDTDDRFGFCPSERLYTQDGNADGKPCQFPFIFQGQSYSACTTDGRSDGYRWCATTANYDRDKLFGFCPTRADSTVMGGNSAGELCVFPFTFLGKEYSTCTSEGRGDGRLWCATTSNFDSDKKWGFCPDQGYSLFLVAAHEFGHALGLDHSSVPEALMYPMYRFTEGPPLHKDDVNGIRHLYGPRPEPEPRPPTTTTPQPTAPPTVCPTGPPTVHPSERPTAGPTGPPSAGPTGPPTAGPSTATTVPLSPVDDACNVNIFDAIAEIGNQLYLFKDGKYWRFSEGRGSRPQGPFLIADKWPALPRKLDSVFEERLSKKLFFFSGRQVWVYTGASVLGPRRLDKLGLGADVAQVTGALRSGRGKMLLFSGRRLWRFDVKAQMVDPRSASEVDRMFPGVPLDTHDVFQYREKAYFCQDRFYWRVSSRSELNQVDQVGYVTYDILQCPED
Sequence of Stromelysin-1 (Homo sapiens) (P08254 100-477 limits assumed): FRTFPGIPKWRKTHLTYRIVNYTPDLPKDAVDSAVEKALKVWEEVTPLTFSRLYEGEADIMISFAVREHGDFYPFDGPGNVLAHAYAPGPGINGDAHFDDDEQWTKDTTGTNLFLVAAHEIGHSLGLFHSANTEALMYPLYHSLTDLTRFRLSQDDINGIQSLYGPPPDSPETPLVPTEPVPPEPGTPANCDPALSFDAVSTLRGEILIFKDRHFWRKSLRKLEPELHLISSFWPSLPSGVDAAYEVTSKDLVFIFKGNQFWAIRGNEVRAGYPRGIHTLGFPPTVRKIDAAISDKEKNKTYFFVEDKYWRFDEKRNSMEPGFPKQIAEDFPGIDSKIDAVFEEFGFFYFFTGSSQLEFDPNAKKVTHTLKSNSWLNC
Sequence of 72 kDa type IV collagenase (Homo sapiens) (P08253 110-660 limits assumed): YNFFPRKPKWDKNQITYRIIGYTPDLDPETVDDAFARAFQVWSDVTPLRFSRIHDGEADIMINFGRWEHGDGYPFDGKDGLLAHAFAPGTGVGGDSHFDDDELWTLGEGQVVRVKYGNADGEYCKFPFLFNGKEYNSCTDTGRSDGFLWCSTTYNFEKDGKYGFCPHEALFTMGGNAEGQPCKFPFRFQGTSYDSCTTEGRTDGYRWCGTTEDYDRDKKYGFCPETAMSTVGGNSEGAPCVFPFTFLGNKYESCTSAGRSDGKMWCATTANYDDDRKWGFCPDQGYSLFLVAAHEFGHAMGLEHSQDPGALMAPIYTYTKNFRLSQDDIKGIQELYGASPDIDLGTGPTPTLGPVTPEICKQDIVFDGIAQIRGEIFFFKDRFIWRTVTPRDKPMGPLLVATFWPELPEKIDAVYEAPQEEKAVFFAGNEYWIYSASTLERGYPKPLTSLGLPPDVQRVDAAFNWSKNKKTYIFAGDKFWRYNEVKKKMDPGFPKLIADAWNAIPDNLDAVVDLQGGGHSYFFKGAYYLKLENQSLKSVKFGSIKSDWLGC

For the molecule `COc1ccc2c(c1)C(=O)N(C[C@@]1(c3ccc(-c4cnn(C)c4)cc3)NC(=O)NC1=O)C2`, the INH was 19 nM in [1]; 187 nM in data set [5]; 24 nM in data set [6]; 430 nM in data set [9]; > 40 µM in [10]; 122 nM in data set [13]. The INH is 202 nM in data set [14] and 718 nM in [16]. Further, the results for the AUC in [2] and in data set [8] were 22.2 µM·h and 36.2 µM·h, respectively. Besides, the Cmax – broadly, the highest concentration seen after dosing – in data set [3] is 4.45 µM. The CL in data set [4] was found to be 55 mL/min/kg. The Vdss (commonly a proportionality between amount in the body and measured concentration, not a real space) in data set [7] was 0.3 L/kg. The Tmax – broadly, the time from dosing to the highest level – in data set [11] was 2 h. Besides, the bioavailability (usually dose-corrected exposure relative to a reference, in per cent) in data set [12] was determined as 18%. In [15], this molecule had a t1/2 of 4.4 h.
For the molecule `COc1ccc2c(c1)C(=O)N(C[C@@]1(c3ccc(-c4nccs4)cc3)NC(=O)NC1=O)C2`, in [17], the Ki – broadly, the equilibrium dissociation constant of an inhibitor or competing ligand from its target – is 0.6 nM.
On the same count and under the same terms, then `O=C1NC(=O)[C@](CN2Cc3ccc(F)cc3C2=O)(c2ccc(-c3ccc(=O)[nH]c3)cc2)N1`, with 0.2 nM.
On the same count and under the same terms, then `O=C1NC(=O)[C@](CN2Cc3ccc(F)cc3C2=O)(c2ccc(-c3ccc(F)cc3F)cc2)N1`, with 2 nM; and `COc1ccc2c(c1)C(=O)N(C[C@@]1(c3ccc(-c4ccc(C(N)=O)cc4)cc3)NC(=O)NC1=O)C2`, with 3 nM; and `COc1ccc2c(c1)C(=O)N(C[C@@]1(c3ccc(-c4cc(-c5ccccc5)no4)cc3)NC(=O)NC1=O)C2`, with 28 nM.
With `COc1ccc2c(c1)C(=O)N(C[C@@]1(c3ccc(-c4cccc(-c5csc(C)n5)c4)cc3)NC(=O)NC1=O)C2`, the Ki in data set [17] is 31 nM.
For `COc1ccc2c(c1)C(=O)N(C[C@@]1(c3ccc(-c4ccnc(N)c4)cc3)NC(=O)NC1=O)C2`, in [17], the Ki was determined as 1.4 nM.
Turning to `COC(=O)c1ccc(-c2ccc([C@]3(CN4Cc5ccc(OC)cc5C4=O)NC(=O)NC3=O)cc2)cc1`, in data set [17], the Ki stood at 9 nM.
Regarding `COc1ccc2c(c1)C(=O)N(C[C@@]1(c3ccc(C4(C)NC(=O)NC4=O)cc3)NC(=O)NC1=O)C2` (stereo partly drawn), the Ki in data set [17] was 2.6 nM.
On the same count and under the same terms, in the case of `COc1ccc2c(c1)C(=O)N(C[C@@]1(c3ccc(Oc4ccncc4)cc3)NC(=O)NC1=O)C2` it was 7 nM; in that of `COc1ccc2c(c1)C(=O)N(C[C@@]1(c3ccc(-c4ccncc4)cc3)NC(=O)NC1=O)C2`, 0.6 nM.
On the same count and under the same terms, in the case of `O=C1NC(=O)[C@](CN2Cc3ccc(F)cc3C2=O)(c2ccc(-c3c[nH]c(=O)c(Cl)c3)cc2)N1` it was 0.1 nM.
With `COc1ccc2c(c1)C(=O)N(C[C@@]1(c3ccc(Oc4ccc5cnccc5c4)cc3)NC(=O)NC1=O)C2`, the Ki in [17] amounted to 8 nM.
On to `COc1ccc2c(c1)C(=O)N(C[C@@]1(c3ccc(-c4cccnc4)cc3)NC(=O)NC1=O)C2`, for which the INH came to 25 nM in data set [1]; 216 nM in data set [5]; 3.61 nM in data set [9]; 17.4 µM in data set [10]; 124 nM in [13]; 155 nM in data set [14]. This molecule also yielded an INH in data set [16] of 655 nM. Besides, the AUC – broadly, concentration integrated over time – in [2] is 9.1 µM·h; in data set [8], 19 µM·h. Also, the highest concentration (Cmax) in data set [3] is 2.96 µM. Also, the CL in data set [4] is 103 mL/min/kg. This molecule also gave a Vdss in data set [7] of 0.3 L/kg. Further, in [11], the Tmax was determined as 0.58 h. In [12], this molecule had a bioavailability of 14.1%. This molecule yielded a t1/2 in [15] of 4.3 h.
Consider `COc1ccc2c(c1)C(=O)N(C[C@@]1(c3ccc(-c4ccnc(C)c4)cc3)NC(=O)NC1=O)C2`, for which the INH worked out at 36 nM in data set [1]; 253 nM in [5]; 86 nM in data set [6]; 434 nM in data set [9]; 30 µM in data set [10]; 212 nM in data set [13]. Moreover, the INH in data set [14] is 194 nM; in [16] it was 1740 nM. The AUC in data set [2] came out at 13 µM·h; in [8], 21 µM·h. Also, in data set [17], the Ki was 0.5 nM. This molecule had a Cmax in data set [3] of 3.3 µM. Besides, the CL in data set [4] was found to be 91.7 mL/min/kg. The molecule also showed a Vdss in data set [7] of 0.3 L/kg. Moreover, the Tmax in data set [11] is 1.7 h. This molecule also registered a bioavailability in [12] of 19%. This molecule yielded a t1/2 in data set [15] of 4.4 h.
In the case of `COc1ccc2c(c1)C(=O)N(C[C@@]1(c3ccc(-c4cncnc4)cc3)NC(=O)NC1=O)C2`, the Ki in data set [17] was 0.9 nM.
As for `O=C1NC(=O)[C@](CN2Cc3ccc(F)cc3C2=O)(c2ccc(-c3ccc(C(F)(F)F)cc3)cc2)N1`, in [17], the Ki came out at 18 nM.
